From ChEMBL document CHEMBL3400141, “Substituted piperazines as nootropic agents: 2- or 3-phenyl derivatives structurally related to the cognition-enhancer DM235” (Bioorg Med Chem Lett, 2015)

System: Mus musculus
Experiment: Cognition enhancing activity in sc dosed mouse assessed as reversal of scopolamine-induced amnesia measured up to 24 hrs treated 20 mins before training session by passive-avoidance test
Format: functional
Details: read-out: MED
Outline: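 Mouse passive-avoidance test (Jarvik and Kopp, slightly modified). Compounds in DMSO/saline (1:10), given s.c. 20 min before training, tested in a 1:10 dose-dilution sequence. Amnesia induced by scopolamine 1.5 mg/kg i.p. immediately after punishment. Mean of 8–16 mice per group; activity reported as minimal effective dose (MED, mg/kg).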

Structure (SMILES)	minimal effective dose
O=C(c1ccccc1)N1CCNCC1	0.1 mg/kg
CC(=O)N1CCN(S(=O)(=O)c2ccc(F)cc2)C(C)C1 (centres undefined)	0.1 mg/kg
CC(=O)N1CCN(S(=O)(=O)c2ccc(F)cc2)CC1C (centres undefined)	1 mg/kg
CCC(=O)N1CCN(C(=O)c2ccccc2)C(C)C1 (centres undefined)	0.1 mg/kg
CCC(=O)N1CCN(C(=O)c2ccccc2)CC1C (centres undefined)	> 10 mg/kg
CC(=O)N1CCN(S(=O)(=O)c2ccc(F)cc2)CC1	0.01 mg/kg
CCC(=O)N1CCNC(c2ccccc2)C1 (centres undefined)	> 10 mg/kg
CC(=O)N1CCNC(c2ccccc2)C1 (centres undefined)	> 10 mg/kg
O=S(=O)(c1ccc(F)cc1)N1CCNC(c2ccccc2)C1 (centres undefined)	> 10 mg/kg
CCC(=O)N1CCN(C(=O)c2ccccc2)C[C@@H]1c1ccccc1	1 mg/kg
CCC(=O)N1CCN(C(=O)c2ccccc2)C[C@H]1c1ccccc1	0.1 mg/kg
CCC(=O)N1CCN(C(=O)c2ccccc2)C(c2ccccc2)C1 (centres undefined)	1 mg/kg
CC(=O)N1CCN(S(=O)(=O)c2ccc(F)cc2)C(c2ccccc2)C1 (centres undefined)	10 mg/kg
CC(=O)N1CCN(S(=O)(=O)c2ccc(F)cc2)CC1c1ccccc1 (centres undefined)	> 10 mg/kg
CCC(=O)N1CCN(C(=O)c2ccccc2)CC1Cc1ccccc1 (centres undefined)	1 mg/kg
CCC(=O)N1CCN(C(=O)c2ccccc2)C(Cc2ccccc2)C1 (centres undefined)	1 mg/kg
CCC(=O)N1CCNCC1	0.1 mg/kg
CCC(=O)N1CCN2C(=O)c3ccccc3C2C1 (centres undefined)	> 10 mg/kg
O=C1c2ccccc2C2CN(S(=O)(=O)c3ccc(F)cc3)CCN12 (centres undefined)	0.1 mg/kg
O=C(c1ccccc1)N1CCNC(c2ccccc2)C1 (racemic)	> 10 mg/kg
CCC(=O)N1CCN(C(=O)c2ccccc2)CC1c1ccccc1 (racemic)	0.1 mg/kg
NC(=O)CN1CCCC1=O [PIRACETAM]	30 mg/kg
CCC(=O)N1CCN(C(=O)c2ccccc2)CC1 [SUNIFIRAM]	0.001 mg/kg
O=C1CCC2CN(S(=O)(=O)c3ccc(F)cc3)CCN12 (centres undefined) [UNIFIRAM]	0.001 mg/kg
